In ChEMBL document CHEMBL5352427, “Isoquinolone derivatives as lysophosphatidic acid receptor 5 (LPA5) antagonists: Investigation of structure-activity relationships, ADME properties and analgesic effects” (Eur J Med Chem, 2022):
pEC50, pIC50: −log10 of the molar value. Activity calls are given as the source filed them. How the calls were made is not given here.

How the values were obtained:
Type in all cases: functional, cell-based
[1] = target: T1, Lysophosphatidic acid receptor 5 (Homo sapiens, UniProt Q9H1C0); assay: Agonist activity at human LPA5 receptor expressed in RH7777 cells assessed as calcium mobilization incubated for 15 mins by FLIPR method
T1 sequence (Q9H1C0 whole entry): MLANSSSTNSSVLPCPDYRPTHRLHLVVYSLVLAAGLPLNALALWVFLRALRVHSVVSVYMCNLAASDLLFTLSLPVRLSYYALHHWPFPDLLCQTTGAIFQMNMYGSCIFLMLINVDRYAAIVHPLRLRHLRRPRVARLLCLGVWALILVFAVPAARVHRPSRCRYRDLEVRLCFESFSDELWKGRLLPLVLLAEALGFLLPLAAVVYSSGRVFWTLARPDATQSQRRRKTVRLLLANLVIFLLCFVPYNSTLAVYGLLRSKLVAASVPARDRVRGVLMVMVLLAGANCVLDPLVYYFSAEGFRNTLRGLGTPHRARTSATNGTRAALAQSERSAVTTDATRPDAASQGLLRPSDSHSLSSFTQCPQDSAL
Outline: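 RH7777 cells stably expressing hLPA5, plated 20,000/well in 0.2% FBS medium 18–20 h, loaded 45 min at 37 °C with Calcium 5 dye in HBSS/20 mM HEPES/2.5 mM probenecid pH 7.4. […] Duplicates.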

[2] = target: T1, Lysophosphatidic acid receptor 5; assay: Antagonist activity at human LPA5 receptor expressed in RH7777 cells assessed as inhibition of EC80 concentration of hexadecyl LPA-induced calcium mobilization incubated for 15 mins by FLIPR method
[3] = target: T1, Lysophosphatidic acid receptor 5; assay: Antagonist activity at human LPA5 receptor expressed in RH7777 cells assessed as inhibition of EC80 concentration of hexadecyl LPA-induced calcium mobilization incubated for 15 mins by FLIPR method relative to hexadecyl LPA
[4] = target: T1, Lysophosphatidic acid receptor 5; assay: Antagonist activity at human LPA5 receptor expressed in RH7777 cells assessed as inhibition of EC80 concentration of LPA-induced cAMP accumulation preincubated for 30 mins followed by Eu-cAMP tracer addition and measured after 1 hr by TR-FRET assay relative to hexadecyl LPA; conditions: filed as antagonist
Outline: (§1)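 hLPA5-RH7777 cells, switched to 0.2% FBS medium 20 h prior, lifted with versene, 2,000 cells/well in HBSS/5 mM HEPES/0.1% BSA/0.5 mM IBMX pH 7.4. Compound dilutions with hexadecyl LPA 16:0 EC80 (300 nM) plus forskolin, 30 min room temperature; LANCE Ultra Eu-cAMP tracer/ULight-anti-cAMP 1 h; TR-FRET 665 nm converted to cAMP via standard curve. Three-parameter logistic IC50; ≥3 experiments in duplicate.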

[5] = target: T1, Lysophosphatidic acid receptor 5; assay: Antagonist activity at human LPA5 receptor expressed in RH7777 cells assessed as inhibition of EC80 concentration of LPA-induced cAMP accumulation preincubated for 30 mins followed by Eu-cAMP tracer addition and measured after 1 hr by TR-FRET assay; outline: as §1

| Compound | Activity [1] | pIC50 [2] | inhibition ([3]; filed as antagonist) [%] | inhibition [3] [%] | inhibition [4] [%] | pEC50 [5] | pEC50 [2] |
| --- | --- | --- | --- | --- | --- | --- | --- |
| COc1cc2c(=O)n(-c3cccc(N(C)C)c3)cc(C(=O)N3CCC(F)CC3)c2cc1OC(C)C | inactive | 6.43 | 96 |  |  |  |  |
| COc1cc2c(C(=O)N3CCCCC3)cn(-c3ccccn3)c(=O)c2cc1OC | inactive | < 5.00 |  |  |  |  |  |
| COc1cc2c(C(=O)N3CCCCC3)cn(-c3ccc4occc4c3)c(=O)c2cc1OC | inactive | 5.96 | 93 |  |  |  |  |
| COc1cc2c(C(=O)N3CCCCC3)cn(-c3cccnc3)c(=O)c2cc1OC | inactive | < 5.00 |  |  |  |  |  |
| COc1cc2c(C(=O)N3CCCCC3)cn(-c3cccc(C(C)C)c3)c(=O)c2cc1OC | inactive | 7.20 | 105 |  |  |  |  |
| COc1cc2c(C(=O)N3CCCc4ccccc43)cn(-c3cccc(N(C)C)c3)c(=O)c2cc1OC | inactive | 5.36 | 86 |  |  |  |  |
| COc1cc2c(C(=O)N3CCC(F)CC3)cn(-c3ccc4occc4c3)c(=O)c2cc1OC | inactive | 5.83 | 88 |  |  |  |  |
| COc1cc2c(C(=O)N3C4CCC3CC4)cn(-c3cccc(N(C)C)c3)c(=O)c2cc1OC | inactive | < 5.00 |  |  |  |  |  |
| COc1ccc2c(C(=O)N3CCC(F)CC3)cn(-c3cccc(N(C)C)c3)c(=O)c2c1 | inactive | 5.97 | 96 |  |  |  |  |
| CN(C)c1cccc(-n2cc(C(=O)N3CCC(F)CC3)c3ccccc3c2=O)c1 | inactive | < 5.00 |  |  |  |  |  |
| COc1cc2c(C(=O)N3CCCCC3)cn(-c3ccc4scc(C)c4c3)c(=O)c2cc1OC | inactive | 7.49 | 105 |  |  |  |  |
| COc1cc2c(C(=O)N3CCCCC3)cn(-c3cccc(C(N)=O)c3)c(=O)c2cc1OC | inactive | < 5.00 |  |  |  |  |  |
| CCCCCCCCCCCCCCCCOC[C@@H](O)COP(=O)(O)O |  |  |  |  |  | 7.02 | 7.82 |
| COc1cc2c(C(=O)N3CCCCC3)cn(-c3cccc(OC(C)C)c3)c(=O)c2cc1OC | inactive | 6.20 | 100 |  |  |  |  |
| CCCOc1cc2c(C(=O)N3CCC(F)CC3)cn(-c3cccc(N(C)C)c3)c(=O)c2cc1OC | inactive | 6.32 | 109 |  |  |  |  |
| COc1cc2c(C(=O)N3CCCCC3)cn(-c3cccc(C(=O)N(C)C)c3)c(=O)c2cc1OC | inactive | < 5.00 |  |  |  |  |  |
| COc1cc2c(=O)n(-c3cccc(N(C)C)c3)cc(C(=O)N3CCC(F)CC3)c2cc1OC1CCCCC1 | inactive | 6.29 | 96 |  |  |  |  |

| Compound | Activity [1] | pIC50 [2] | inhibition ([3]; filed as antagonist) [%] | inhibition [3] [%] | inhibition [4] [%] | pEC50 [5] | pEC50 [2] |
| --- | --- | --- | --- | --- | --- | --- | --- |
| COc1cc2c(C(=O)N3CCC(C(F)(F)F)CC3)cn(-c3cccc(N(C)C)c3)c(=O)c2cc1OC | inactive | 5.81 | 87 |  |  |  |  |
| COc1cc2c(C(=O)N3CCCCC3)cn(-c3cccc(C(C)(C)C)c3)c(=O)c2cc1OC | inactive | 6.76 | 107 |  |  |  |  |
| COc1cc2c(C(=O)N3CCCCC3)cn(-c3ccc4sccc4c3)c(=O)c2cc1OC | inactive | 6.19 | 101 |  |  |  |  |
| COc1cc2c(=O)n(-c3cccc(N(C)C)c3)cc(C(=O)N3CCC(F)CC3)c2cc1OCc1ccccn1 | inactive | < 5.00 |  |  |  |  |  |
| COc1cc2c(C(=O)N3C4CCCC3CC4)cn(-c3cccc(N(C)C)c3)c(=O)c2cc1OC | inactive | 6.64 | 103 |  |  |  |  |
| CCCCCOc1cc2c(C(=O)N3CCC(F)CC3)cn(-c3cccc(N(C)C)c3)c(=O)c2cc1OC | inactive | 6.64 | 111 |  |  |  |  |
| COc1cc2c(=O)n(-c3cccc(N(C)C)c3)cc(C(=O)N3CCC(F)CC3)c2cc1OCc1cccc2ccccc12 | inactive | < 5.00 |  |  |  |  |  |
| COc1cc2c(C(=O)N3CCCCC3)cn(-c3ccncc3)c(=O)c2cc1OC | inactive | < 5.00 |  |  |  |  |  |
| COc1cc2c(=O)n(-c3cccc(N(C)C)c3)cc(C(=O)N3CCC(F)CC3)c2cc1OCC(F)(F)F | inactive | 5.60 | 74 |  |  |  |  |
| COc1cc2c(=O)n(-c3cccc(N(C)C)c3)cc(C(=O)N3CCC(F)CC3)c2cc1O | inactive | 5.86 | 93 |  |  |  |  |
| COc1cc2c(=O)n(-c3cccc(N(C)C)c3)cc(C(=O)N3CCC(F)CC3)c2cc1OC1CCCC1 | inactive | 6.05 | 103 |  |  |  |  |
| COc1cc2c(C(=O)N3CCCCC3)cn(-c3ccc4cccc(C)c4c3)c(=O)c2cc1OC | inactive | 6.68 | 108 |  |  |  |  |
| COc1cc2c(C(=O)N3CCCCC3)cn(-c3cccc(C(C)=O)c3)c(=O)c2cc1OC | inactive | 5.75 | 74 |  |  |  |  |
| COc1cc2c(C(=O)N3CCC(c4ccccc4)CC3)cn(-c3cccc(N(C)C)c3)c(=O)c2cc1OC | inactive | 5.92 | 108 |  |  |  |  |
| COc1cc2c(C(=O)N3CCC(c4ccc(F)cc4F)CC3)cn(-c3cccc(N(C)C)c3)c(=O)c2cc1OC | inactive | < 5.00 |  |  |  |  |  |
| COc1ccc2c(=O)n(-c3cccc(N(C)C)c3)cc(C(=O)N3CCC(F)CC3)c2c1 | inactive | < 5.00 |  |  |  |  |  |
| COc1cc2c(C(=O)N3CCCCC3)cn(-c3ccc4onc(C)c4c3)c(=O)c2cc1OC | inactive | 5.41 | 56 |  |  |  |  |

Further lines, results first:

| Activity [1] | pIC50 [2] | inhibition ([3]; filed as antagonist) [%] | inhibition [3] [%] | inhibition [4] [%] | pEC50 [5] | pEC50 [2] | Compound |
| --- | --- | --- | --- | --- | --- | --- | --- |
| inactive | < 5.00 |  |  |  |  |  | COc1cc2c(C(=O)N(C)Cc3ccncc3)cn(-c3cccc(N(C)C)c3)c(=O)c2cc1OC |
| inactive | < 5.00 |  |  |  |  |  | COc1cc2c(C(=O)Nc3ccccc3)cn(-c3cccc(N(C)C)c3)c(=O)c2cc1OC |
| inactive | 6.80 | 105 |  |  |  |  | COc1cc2c(C(=O)N3CCC(C)CC3)cn(-c3cccc(N(C)C)c3)c(=O)c2cc1OC |
| inactive | 5.66 | 71 |  |  |  |  | COc1cc2c(C(=O)N3CCOCC3)cn(-c3cccc(N(C)C)c3)c(=O)c2cc1OC |
| inactive | 6.19 | 89 |  |  |  |  | COc1cc2c(C(=O)N3CCC(OC)CC3)cn(-c3cccc(N(C)C)c3)c(=O)c2cc1OC |
| inactive | < 5.00 |  |  |  |  |  | COc1cc2c(C(=O)N3CCC(C(N)=O)CC3)cn(-c3cccc(N(C)C)c3)c(=O)c2cc1OC |
| inactive | < 5.00 |  |  |  |  |  | CCCCCNC(=O)c1cn(-c2cccc(N(C)C)c2)c(=O)c2cc(OC)c(OC)cc12 |
| inactive | < 5.00 |  |  |  |  |  | CCNC(=O)c1cn(-c2cccc(N(C)C)c2)c(=O)c2cc(OC)c(OC)cc12 |
| inactive | 6.49 |  | 33 |  |  |  | COc1cc2c(C(=O)N(C)OC)cn(-c3cccc(N(C)C)c3)c(=O)c2cc1OC |
| inactive | 6.99 | 89 |  | 92 |  |  | COc1cc2c(C(=O)N3CCC(C#N)CC3)cn(-c3cccc(N(C)C)c3)c(=O)c2cc1OC |
| inactive | 5.96 | 90 |  |  |  |  | COc1cc2c(C(=O)N3CCC(C)(C)CC3)cn(-c3cccc(N(C)C)c3)c(=O)c2cc1OC |
| inactive | < 5.00 |  |  |  |  |  | COc1cc2c(C(=O)NCc3ccccc3)cn(-c3cccc(N(C)C)c3)c(=O)c2cc1OC |
| inactive | < 5.00 |  |  |  |  |  | COc1cc2c(C(=O)C3CCCCC3)cn(-c3cccc(N(C)C)c3)c(=O)c2cc1OC |
| inactive | < 5.00 |  |  |  |  |  | COc1cc2c(C(=O)N3CCCC3)cn(-c3cccc(N(C)C)c3)c(=O)c2cc1OC |
| inactive | 7.34 | 105 |  | 101 |  |  | C#CC1CCN(C(=O)c2cn(-c3cccc(N(C)C)c3)c(=O)c3cc(OC)c(OC)cc23)CC1 |
| inactive | 6.59 | 104 |  |  |  |  | COc1cc2c(C(=O)N3CCCC(C)C3)cn(-c3cccc(N(C)C)c3)c(=O)c2cc1OC (racemic) |
| inactive | < 5.00 |  |  |  |  |  | COc1cc2c(C(=O)N3CCC3)cn(-c3cccc(N(C)C)c3)c(=O)c2cc1OC |
| inactive | < 5.00 |  |  |  |  |  | COc1cc2c(C(=O)N(C)C)cn(-c3cccc(N(C)C)c3)c(=O)c2cc1OC |
| inactive | 6.52 | 109 |  |  |  |  | COc1cc2c(C(=O)N3CCCCCCC3)cn(-c3cccc(N(C)C)c3)c(=O)c2cc1OC |
| inactive | < 5.00 |  |  |  |  |  | COc1cc2c(C(=O)NC3CCCC3)cn(-c3cccc(N(C)C)c3)c(=O)c2cc1OC |
| inactive | 6.00 | 98 |  |  |  |  | COc1cc2c(C(=O)N3CCCCC3C)cn(-c3cccc(N(C)C)c3)c(=O)c2cc1OC (racemic) |
| inactive | 7.04 | 91 |  |  |  |  | CC#CC1CCN(C(=O)c2cn(-c3cccc(N(C)C)c3)c(=O)c3cc(OC)c(OC)cc23)CC1 |
